Measured values published in ChEMBL document CHEMBL4689842, “EUbOPEN Chemogenomics Library wave 1” (2021).
Several values for one entry are separate records, joined by “and”; a condition that tells them apart may be missing. Equal entries are not always repeated.

Tested on: Fibroblast
Assay: Multiplex assay against human fibroblast
Type: toxicity, cell-based
In short: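 With compound added, live cells were imaged on a CQ1 microscope at 37°C and 5% CO2; staining with Hoechst33342, BioTracker Green Microtubule Cytoskeleton Dye, MitoTracker Red and Annexin V Alexa Fluor 680 had been done at seeding. The CellPathfinder machine-learning gating scheme split cells into Hoechst high-intensity objects or normal cells, normal cells into healthy, pyknosed or fragmented nuclei, and pyknosed cells into mitotic or apoptotic. The tubulin, mitochondrial-mass and membrane-permeability phenotypes are per cents of healthy-nucleus cells.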

[1] = 12 h, 1 µM, compound concentration 1 uM, replicate 1
[2] = 12 h, 1 µM, compound concentration 1 uM, replicate 2
[3] = 12 h, 10 µM, compound concentration 10 uM, replicate 1
[4] = 12 h, 10 µM, compound concentration 10 uM, replicate 2
[5] = 24 h, 1 µM, compound concentration 1 uM, replicate 1
[6] = 24 h, 1 µM, compound concentration 1 uM, replicate 2
[7] = 24 h, 10 µM, compound concentration 10 uM, replicate 1
[8] = 24 h, 10 µM, compound concentration 10 uM, replicate 2
[9] = 48 h, 1 µM, compound concentration 1 uM, replicate 1
[10] = 48 h, 1 µM, compound concentration 1 uM, replicate 2
[11] = 48 h, 10 µM, compound concentration 10 uM, replicate 1
[12] = 48 h, 10 µM, compound concentration 10 uM, replicate 2

## O=C(NCCCC1CCCCC1)c1ccc(CNC(=O)c2cnn(-c3ccccc3)c2C(F)(F)F)cc1 [SR-321]
[1]
  Population Apoptotic (%): 68% [middle of 4 runs]
  Population Fragmented Nuclei (%): 20% and 21% and 28%
  Population Healthy Nuclei (%): 35% and 39% and 42%
  Population Hoechst High Intensity Objects (%): 12% and 11% and 10%
  Population Mitochondria Different-Phenotype (%): 13% [middle of 4 runs]
  Population Mitotic Cells (%): 36% [middle of 4 runs]
  Population Normal (%): 87% and 88% and 89%
  Population Pyknosed Nuclei (%): 39% [middle of 4 runs]
  Total Cell Count: 176 [middle of 4 runs]
[2]
  Population Membrane Permeable-Phenotype (%): 14% and 0% and 22%
  Population Normal (%): 91% and 78% and 92% and 56%
  Population Pyknosed Nuclei (%): 5% and 6% and 4%
  Total Cell Count: 72 [middle of 4 runs]
[3]
  Population Apoptotic (%): 50% and 60% and 77%
  Population Fragmented Nuclei (%): 23% [middle of 4 runs]
  Population Healthy Nuclei (%): 36% and 34% and 55%
  Population Hoechst High Intensity Objects (%): 10% and 9% and 6%
  Population Mitotic Cells (%): 49% [middle of 4 runs]
  Population Normal (%): 89% and 90% and 93%
  Population Pyknosed Nuclei (%): 46% and 38% and 43%
  Total Cell Count: 161 [middle of 4 runs]
[4]
  Population Healthy Nuclei (%): 71% and 66% and 69%
  Population Membrane Permeable-Phenotype (%): 5% and 2% and 0%
  Population Mitotic Cells (%): 80% and 81% and 44%
  Population Normal (%): 73% and 94% and 91% and 70%
  Total Cell Count: 103 [middle of 4 runs]
[5]
  Population Apoptotic (%): 31% and 58% and 66%
  Population Fragmented Nuclei (%): 20% [middle of 4 runs]
  Population Healthy Nuclei (%): 48% [middle of 4 runs]
  Population Hoechst High Intensity Objects (%): 13% [middle of 4 runs]
  Population Mitochondria Different-Phenotype (%): 6% [middle of 4 runs]
  Population Mitotic Cells (%): 68% and 41% and 33%
  Population Normal (%): 86% and 90% and 82% and 87%
  Population Pyknosed Nuclei (%): 33% [middle of 4 runs]
  Total Cell Count: 174 [middle of 4 runs]
[6]
  Population Membrane Permeable-Phenotype (%): 4% [middle of 4 runs]
  Population Mitochondria Different-Phenotype (%): 19% and 12% and 7%
  Population Mitotic Cells (%): 100% and 40% and 60%
  Population Normal (%): 85% and 95% and 89% and 56%
  Total Cell Count: 79 [middle of 4 runs]
[7]
  Population Apoptotic (%): 50% and 57% and 51% and 64%
  Population Fragmented Nuclei (%): 16% and 31% and 23%
  Population Healthy Nuclei (%): 42% [middle of 4 runs]
  Population Hoechst High Intensity Objects (%): 12% [middle of 4 runs]
  Population Mitotic Cells (%): 49% and 42% and 48% and 35%
  Population Normal (%): 85% and 90% and 89% and 87%
  Population Pyknosed Nuclei (%): 46% and 36% and 34%
  Total Cell Count: 148 [middle of 4 runs]
[8]
  Population Apoptotic (%): 33% and 44%
  Population Fragmented Nuclei (%): 20% and 42%
  Population Healthy Nuclei (%): 67% and 65% and 40%
  Population Membrane Permeable-Phenotype (%): 4% [middle of 4 runs]
  Population Mitotic Cells (%): 50% and 66% and 55%
  Population Normal (%): 93% and 81% and 92% and 63%
  Population Pyknosed Nuclei (%): 15% [middle of 4 runs]
  Total Cell Count: 103 [middle of 4 runs]
[9]
  Population Apoptotic (%): 75% and 54% and 59%
  Population Fragmented Nuclei (%): 29% and 25% and 21%
  Population Healthy Nuclei (%): 44% and 51% and 53%
  Population Hoechst High Intensity Objects (%): 16% and 14% and 15%
  Population Membrane Permeable-Phenotype (%): 36% and 26% and 20%
  Population Mitochondria Different-Phenotype (%): 2% and 6%
  Population Mitotic Cells (%): 24% and 45% and 40%
  Population Normal (%): 83% and 85% and 84%
  Population Pyknosed Nuclei (%): 26% and 22% and 24%
  Population Tubulin-Different-Phenotype (%): 38% and 34% and 20%
  Total Cell Count: 132 and 170 and 130
[10]
  Population Fragmented Nuclei (%): 14% and 19% and 13%
  Population Healthy Nuclei (%): 85% and 80%
  Population Hoechst High Intensity Objects (%): 13% and 9%
  Population Membrane Permeable-Phenotype (%): 16% and 10%
  Population Mitochondria Different-Phenotype (%): 1% and 0%
  Population Mitotic Cells (%): 0%
  Population Normal (%): 86% and 90%
  Population Pyknosed Nuclei (%): 1% and 0%
  Population Tubulin-Different-Phenotype (%): 28% and 17% and 14%
  Total Cell Count: 116 and 92 and 152
[11]
  Population Apoptotic (%): 63% and 65% and 75%
  Population Fragmented Nuclei (%): 27% and 40% and 39%
  Population Healthy Nuclei (%): 39% and 42%
  Population Hoechst High Intensity Objects (%): 15% and 13% and 9%
  Population Membrane Permeable-Phenotype (%): 15% and 23% and 22%
  Population Mitochondria Different-Phenotype (%): 10% and 23% and 14%
  Population Mitotic Cells (%): 36% and 35% and 24%
  Population Normal (%): 84% and 86% and 90%
  Population Pyknosed Nuclei (%): 33% and 16% and 21%
  Population Tubulin-Different-Phenotype (%): 46% and 52% and 68%
  Total Cell Count: 117 and 138 and 152
[12]
  Population Apoptotic (%): 50% and 100%
  Population Fragmented Nuclei (%): 21%
  Population Healthy Nuclei (%): 68% and 76% and 75%
  Population Hoechst High Intensity Objects (%): 8% and 14%
  Population Mitochondria Different-Phenotype (%): 7% and 5% and 11%
  Population Normal (%): 91% and 85%
  Population Tubulin-Different-Phenotype (%): 67% and 60% and 42%
  Total Cell Count: 108 and 85 and 70

## Cc1nc(-c2cn3c(n2)-c2ccc(-c4cnn(C(C)(C)C(N)=O)c4)cc2OCC3)n(C(C)C)n1 [TASELISIB]
[1]
  Population Apoptotic (%): 85%
  Population Fragmented Nuclei (%): 29%
  Population Healthy Nuclei (%): 53%
  Population Hoechst High Intensity Objects (%): 12%
  Population Membrane Permeable-Phenotype (%): 7%
  Population Mitochondria Different-Phenotype (%): 6%
  Population Mitotic Cells (%): 14%
  Population Normal (%): 87%
  Population Pyknosed Nuclei (%): 17%
  Population Tubulin-Different-Phenotype (%): 16%
  Total Cell Count: 221
[2]
  Population Apoptotic (%): 100%
  Population Fragmented Nuclei (%): 61%
  Population Healthy Nuclei (%): 33%
  Population Hoechst High Intensity Objects (%): 30%
  Population Membrane Permeable-Phenotype (%): 15%
  Population Mitochondria Different-Phenotype (%): 10%
  Population Mitotic Cells (%): 0%
  Population Normal (%): 69%
  Population Pyknosed Nuclei (%): 5%
  Population Tubulin-Different-Phenotype (%): 60%
  Total Cell Count: 86
[3]
  Population Apoptotic (%): 71%
  Population Fragmented Nuclei (%): 25%
  Population Healthy Nuclei (%): 65%
  Population Hoechst High Intensity Objects (%): 11%
  Population Membrane Permeable-Phenotype (%): 7%
  Population Mitochondria Different-Phenotype (%): 2%
  Population Mitotic Cells (%): 28%
  Population Normal (%): 88%
  Total Cell Count: 188
[4]
  Population Apoptotic (%): 33%
  Population Fragmented Nuclei (%): 47%
  Population Healthy Nuclei (%): 43%
  Population Hoechst High Intensity Objects (%): 30%
  Population Membrane Permeable-Phenotype (%): 13%
  Population Mitochondria Different-Phenotype (%): 13%
  Population Mitotic Cells (%): 66%
  Population Normal (%): 69%
  Population Pyknosed Nuclei (%): 8%
  Population Tubulin-Different-Phenotype (%): 0%
  Total Cell Count: 99
[5]
  Population Apoptotic (%): 78%
  Population Fragmented Nuclei (%): 32%
  Population Healthy Nuclei (%): 51%
  Population Hoechst High Intensity Objects (%): 14%
  Population Membrane Permeable-Phenotype (%): 5%
  Population Mitochondria Different-Phenotype (%): 7%
  Population Mitotic Cells (%): 21%
  Population Normal (%): 85%
  Population Pyknosed Nuclei (%): 16%
  Population Tubulin-Different-Phenotype (%): 18%
  Total Cell Count: 238
[6]
  Population Apoptotic (%): 60%
  Population Fragmented Nuclei (%): 62%
  Population Healthy Nuclei (%): 30%
  Population Hoechst High Intensity Objects (%): 27%
  Population Membrane Permeable-Phenotype (%): 14%
  Population Mitochondria Different-Phenotype (%): 0%
  Population Mitotic Cells (%): 40%
  Population Normal (%): 72%
  Population Pyknosed Nuclei (%): 7%
  Population Tubulin-Different-Phenotype (%): 47%
  Total Cell Count: 97
[7]
  Population Apoptotic (%): 73%
  Population Fragmented Nuclei (%): 23%
  Population Healthy Nuclei (%): 67%
  Population Hoechst High Intensity Objects (%): 13%
  Population Membrane Permeable-Phenotype (%): 6%
  Population Mitochondria Different-Phenotype (%): 2%
  Population Mitotic Cells (%): 26%
  Population Normal (%): 86%
  Population Tubulin-Different-Phenotype (%): 1%
  Total Cell Count: 188
[8]
  Population Apoptotic (%): 42%
  Population Fragmented Nuclei (%): 38%
  Population Healthy Nuclei (%): 51%
  Population Hoechst High Intensity Objects (%): 22%
  Population Membrane Permeable-Phenotype (%): 10%
  Population Mitochondria Different-Phenotype (%): 15%
  Population Mitotic Cells (%): 57%
  Population Normal (%): 77%
  Population Pyknosed Nuclei (%): 9%
  Population Tubulin-Different-Phenotype (%): 5%
  Total Cell Count: 99
